Experimental data: ChEMBL document CHEMBL1123030, “N-(Aminoalkyl)imide antineoplastic agents. Synthesis and biological activity” (J Med Chem, 1985)
The source made the active and inactive calls. The calls are words filed in the database; no cut-off is given here.

Key:
[1] = tested on: L1210; test: Cytotoxic activity against L1210 leukemia in vitro.; assay type: functional, Mus musculus
[2] = tested on: Mus musculus; test: Compound was evaluated for inhibitory activity in vivo against P388 leukemia cells in mice at a dose of 6.25 mg/kg upon intraperitoneal administration; assay type: functional
Method in brief: (§1)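 Tumor source was ascites fluid implanted into BDF₁ mice. Tumor inoculation and drug dosing were both intraperitoneal, given once daily for 5 days (q1d × 5). Screening and data interpretation followed the general NCI protocol.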

[3] = tested on: P388; test: Inhibitory activity in vivo against P388 leukemia cells in mice at a dose of 12.5 mg/kg upon intraperitoneal administration; assay type: functional, Mus musculus; method in brief: as §1
[4] = tested on: Mus musculus; test: Compound was evaluated for inhibitory activity in vivo against P388 leukemia cells in mice at a dose of 3.13 mg/kg upon intraperitoneal administration; assay type: functional; method in brief: as §1
[5] = tested on: Mus musculus; test: Compound was evaluated for inhibitory activity in vivo against P388 leukemia cells in mice at a dose of 3.12 mg/kg upon intraperitoneal administration; assay type: functional; method in brief: as §1
[6] = Cytotoxic activity against human colon adenocarcinoma in vitro; assay type: functional
[7] = tested on: P388; test: Inhibitory activity in vivo against P388 leukemia cells in mice at a dose of 50 mg/kg upon intraperitoneal administration; assay type: functional, Mus musculus; method in brief: as §1
[8] = tested on: P388; test: Inhibitory activity in vivo against P388 leukemia cells in mice at a dose of 25 mg/kg upon intraperitoneal administration; assay type: functional, Mus musculus; method in brief: as §1
[9] = tested on: L1210; test: Compound was tested for cytotoxic activity against L1210 leukemia in vitro; IA means inactive; assay type: functional, cell-based; details: Mus musculus
[10] = tested on: P388; test: Inhibitory activity in vivo against P388 leukemia cells in mice at a dose of 100 mg/kg upon intraperitoneal administration; assay type: functional, Mus musculus; method in brief: as §1
[11] = tested on: Mus musculus; test: Compound was evaluated for inhibitory activity in vivo against P388 leukemia cells in mice at a dose of 200 mg/kg upon intraperitoneal administration; assay type: functional; method in brief: as §1
[12] = tested on: Mus musculus; test: Compound was evaluated for inhibitory activity in vivo against P388 leukemia cells in mice at a dose of 0.39 mg/kg upon intraperitoneal administration; assay type: functional; method in brief: as §1
[13] = tested on: Mus musculus; test: Compound was evaluated for inhibitory activity in vivo against P388 leukemia cells in mice at a dose of 0.78 mg/kg upon intraperitoneal administration; assay type: functional; method in brief: as §1
[14] = tested on: Mus musculus; test: Compound was evaluated for inhibitory activity in vivo against P388 leukemia cells in mice at a dose of 1.56 mg/kg upon intraperitoneal administration; assay type: functional; method in brief: as §1
[15] = species: Homo sapiens; test: Compound was tested for cytotoxic activity against human colon adenocarcinoma in vitro; IA means inactive; assay type: functional
[16] = species: Homo sapiens; test: (§2) Compound was tested for cytotoxic activity against human colon adenocarcinoma in vitro; IA means Inactive; assay type: functional
[17] = tested on: Mus musculus; test: Compound was evaluated for inhibitory activity in vivo against P388 leukemia cells in mice at a dose of 60 mg/kg upon intraperitoneal administration; assay type: functional; method in brief: as §1
[18] = tested on: Mus musculus; test: Compound was evaluated for inhibitory activity in vivo against P388 leukemia cells in mice at a dose of 120 mg/kg upon intraperitoneal administration; assay type: functional; method in brief: as §1
[19] = tested on: Mus musculus; test: Compound was evaluated for inhibitory activity in vivo against P388 leukemia cells in mice at a dose of 30 mg/kg upon intraperitoneal administration; assay type: functional; method in brief: as §1
[20] = tested on: Mus musculus; test: Compound was evaluated for inhibitory activity in vivo against P388 leukemia cells in mice at a dose of 15 mg/kg upon intraperitoneal administration; assay type: functional; method in brief: as §1
[21] = tested on: L1210 leukemia (Mus musculus); test: Compound was evaluated for inhibitory activity against L1210 leukemia in mice at a dose of 50 mg/kg upon intraperitoneal administration
[22] = tested on: Mus musculus; test: Compound was evaluated for inhibitory activity in vivo against P388 leukemia cells in mice at a dose of 400 mg/kg upon intraperitoneal administration; assay type: functional; method in brief: as §1
[23] = tested on: Mus musculus; test: Compound was evaluated for inhibitory activity in vivo against P388 leukemia cells in mice at a dose of 240 mg/kg upon intraperitoneal administration; assay type: functional; method in brief: as §1
[24] = tested on: Mus musculus; test: Compound was evaluated for inhibitory activity in vivo against P388 leukemia cells in mice at a dose of 8 mg/kg upon intraperitoneal administration; assay type: functional; method in brief: as §1
[25] = tested on: Mus musculus; test: Compound was evaluated for inhibitory activity in vivo against P388 leukemia cells in mice at a dose of 4 mg/kg upon intraperitoneal administration; assay type: functional; method in brief: as §1
[26] = tested on: Mus musculus; test: Compound was evaluated for inhibitory activity in vivo against P388 leukemia cells in mice at a dose of 16 mg/kg upon intraperitoneal administration; assay type: functional; method in brief: as §1
[27] = tested on: Mus musculus; test: Compound was evaluated for inhibitory activity in vivo against P388 leukemia cells in mice at a dose of 2 mg/kg upon intraperitoneal administration; assay type: functional; method in brief: as §1
[28] = as §2
[29] = tested on: L1210; test: Compound was tested for cytotoxic activity against L1210 leukemia in vitro; IA means Inactive; assay type: functional, cell-based; details: Mus musculus

SMILES	Cytotoxic concentration [1]	T/C [3]	T/C [7]	T/C [8]	T/C [10]	also measured
Cl.O=C1c2cccc3cc([N+](=O)[O-])cc(c23)C(=O)N1CCN1CCCC1	159 nM	163				T/C [2]: 149; T/C [4]: 135
CNCCN1C(=O)c2cccc3cc([N+](=O)[O-])cc(c23)C1=O.Cl	266 nM	177				T/C [2]: 139; T/C [5]: 129
CCN(CC)CCN1C(=O)c2cc([N+](=O)[O-])cc3cc([N+](=O)[O-])cc(c23)C1=O.Cl	347 nM	141	215	207		Cytotoxic concentration [6]: 0.82 µM
COc1ccc2c3c(ccc(OC)c13)C(=O)N(CCN(C)C)C2=O			120	102	118	Cytotoxic concentration [9]: inactive; T/C [11]: 123
Cl.O=C1c2cc([N+](=O)[O-])cc3cc([N+](=O)[O-])cc(c23)C(=O)N1CCN1CCCC1	82.9 nM					Cytotoxic concentration [6]: 0.172 µM; T/C [12]: 117; T/C [13]: 126; T/C [14]: 138; T/C [5]: 136
CN(C)CCN1C(=O)c2cccc3cc(O)cc(c23)C1=O	1640 nM				115	Cytotoxic concentration [15]: inactive; T/C [11]: 142
CCN(CC)CCN1C(=O)c2cccc3cc([N+](=O)[O-])cc(c23)C1=O.Cl	1370 nM	120		149		
O=C1OCCN1CCN1C(=O)c2cc([N+](=O)[O-])cc3cc([N+](=O)[O-])cc(c23)C1=O	2020 nM					Cytotoxic concentration [16]: inactive; T/C [17]: 109; T/C [18]: 119
CN(C)CCN1C(=O)c2cccc3cccc(c23)C1=O	2050 nM		130	116	166	
Cl.Nc1cc2c3c(cc(N)cc3c1)C(=O)N(CCN1CCCCC1)C2=O	1390 nM	119				Cytotoxic concentration [6]: 1.27 µM; T/C [17]: 191; T/C [19]: 142; T/C [20]: 136; T/C [21]: 145
CN(C)CCN1C(=O)c2cc(O)cc3cc(O)cc(c23)C1=O	3540 nM	122	142	130	148	Cytotoxic concentration [15]: inactive; T/C [22]: 140; T/C [11]: 149
O=C1c2cc([N+](=O)[O-])cc3cc([N+](=O)[O-])cc(c23)C(=O)N1CCNCCO.O=S(=O)(O)O	431 nM					Cytotoxic concentration [6]: 1.25 µM; T/C [17]: 123; T/C [19]: 118; T/C [18]: 123; T/C [23]: 132
Cl.O=C1c2cccc3cc([N+](=O)[O-])cc(c23)C(=O)N1CCN1CCCCC1	590 nM	119	176	137		
CN(C)CCN1C(=O)c2cccc3c(Cl)ccc(c23)C1=O	1010 nM		121	105	120	
CN(C)CCN1C(=O)c2cccc3cc(N)cc(c23)C1=O [AMONAFIDE]						T/C [24]: 144; T/C [25]: 142; T/C [26]: 177; T/C [27]: 135
O=C1c2cc([N+](=O)[O-])cc3cc([N+](=O)[O-])cc(c23)C(=O)N1c1nncs1		91	127	119	137	Cytotoxic concentration [28]: Not Active; Cytotoxic concentration [29]: inactive
